We go through 13 molecules from ChEMBL document CHEMBL2086318, “Synthesis and in vitro antimycobacterial activity of 2-methoxybenzanilides and their thioxo analogues” (Eur J Med Chem, 2012).

What all share (format): functional
Assay [1] concerns Mycobacterium kansasii. In words: Antimycobacterial activity against Mycobacterium kansasii My 6509/96 clinical isolate after 14 days by micromethod. Conditions: My 6509/96, 336 h.
Assay [2] has as its system Mycobacterium kansasii. In words: Antimycobacterial activity against Mycobacterium kansasii My 235/80 after 7 days by micromethod. Conditions: My 235/80, 168 h.
The test system of assay [3] is Mycobacterium avium. Description: Antimycobacterial activity against Mycobacterium avium My 330/88 after 21 days by micromethod. The settings on record: My 330/88, 504 h.
In assay [4] the test system is Mycobacterium kansasii. Description: Antimycobacterial activity against Mycobacterium kansasii My 6509/96 clinical isolate after 21 days by micromethod. Conditions: My 6509/96, 504 h.
The subject of assay [5] is Mycobacterium tuberculosis. In words: Antimycobacterial activity against Mycobacterium tuberculosis My 331/88 after 21 days by micromethod. Conditions: My 331/88, 504 h. Summed up:
(§1)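 MIC by micromethod at 37 °C, read after 14 and 21 days. Inocula were M. tuberculosis My 331/88 at 10^-3 dilution and M. avium My 330/88 at 10^-5 dilution. Compounds added in DMSO across 1000, 500, 250, 125, 62.5, 32, 16, 8, 4, 2, 1 and 0.5; isoniazid standard in sterile water. MIC taken as the lowest concentration inhibiting growth.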

Assay [6] concerns Mycobacterium kansasii. Description: Antimycobacterial activity against Mycobacterium kansasii My 235/80 after 21 days by micromethod. Conditions: My 235/80, 504 h.
Assay [7] has as its system Mycobacterium kansasii. Description: Antimycobacterial activity against Mycobacterium kansasii My 6509/96 clinical isolate after 7 days by micromethod. The settings on record: My 6509/96, 168 h.
The subject of assay [8] is Mycobacterium kansasii. Description: Antimycobacterial activity against Mycobacterium kansasii My 235/80 after 14 days by micromethod. Conditions: My 235/80, 336 h.
Assay [9] relates to Mycobacterium avium. Description: Antimycobacterial activity against Mycobacterium avium My 330/88 after 14 days by micromethod. The settings on record: My 330/88, 336 h.
Assay [10] concerns Mycobacterium tuberculosis. Description: Antimycobacterial activity against Mycobacterium tuberculosis My 331/88 after 14 days by micromethod. Conditions: My 331/88, 336 h. The essentials:
as §1

In brackets after ≈: the same amount, converted by molar mass.

Consider `COc1cc(Cl)ccc1C(=S)Nc1ccc(C(F)(F)F)cc1`, for which the MIC (as a rule, the least concentration at which growth counts as inhibited) in the assay with Mycobacterium kansasii [1] worked out at 32 µM (≈ 11.1 µg/mL); in the assay with Mycobacterium kansasii [2], 16 µM (≈ 5.53 µg/mL); in the assay on Mycobacterium avium [3], 32 µM (≈ 11.1 µg/mL); against Mycobacterium kansasii [4] it was 32 µM (≈ 11.1 µg/mL); in [5], 16 µM (≈ 5.53 µg/mL); in the assay on Mycobacterium kansasii [6], 62.5 µM (≈ 21.6 µg/mL). The MIC in the assay with Mycobacterium kansasii [7] came out at 8 µM (≈ 2.77 µg/mL); in the assay on Mycobacterium kansasii [8] it was 32 µM (≈ 11.1 µg/mL); with Mycobacterium avium [9] it was 32 µM (≈ 11.1 µg/mL); in assay [10] it was 8 µM (≈ 2.77 µg/mL).

Turning to `COc1ccc(Cl)cc1C(=O)Nc1cccc(Cl)c1`, the MIC came to 250 µM (≈ 74 µg/mL) in the assay on Mycobacterium kansasii [1]; 62.5 µM (≈ 18.5 µg/mL) in the assay on Mycobacterium kansasii [2]; 250 µM (≈ 74 µg/mL) in the assay with Mycobacterium avium [3]; 250 µM (≈ 74 µg/mL) in the assay on Mycobacterium kansasii [4]; 250 µM (≈ 74 µg/mL) in assay [5]; 250 µM (≈ 74 µg/mL) with Mycobacterium kansasii [6]. Also, the MIC is 125 µM (≈ 37 µg/mL) against Mycobacterium kansasii [7], 250 µM (≈ 74 µg/mL) in the assay on Mycobacterium kansasii [8], 250 µM (≈ 74 µg/mL) in the assay with Mycobacterium avium [9] and 250 µM (≈ 74 µg/mL) in assay [10].

On to `O=C(Nc1ccc(Cl)cc1)c1ccc(Cl)cc1O`, for which the MIC against Mycobacterium avium [3] came to 8 µM (≈ 2.26 µg/mL); in assay [5] it was 4 µM (≈ 1.13 µg/mL); with Mycobacterium kansasii [6], 8 µM (≈ 2.26 µg/mL); with Mycobacterium kansasii [8], 4 µM (≈ 1.13 µg/mL); in the assay with Mycobacterium avium [9] it was 8 µM (≈ 2.26 µg/mL); in [10], 4 µM (≈ 1.13 µg/mL).

For the molecule `COc1cc(Cl)ccc1C(=S)Nc1cccc([N+](=O)[O-])c1`, the MIC against Mycobacterium kansasii [1] stood at 16 µM (≈ 5.16 µg/mL); with Mycobacterium kansasii [2], 32 µM (≈ 10.3 µg/mL); in the assay with Mycobacterium avium [3], 16 µM (≈ 5.16 µg/mL); against Mycobacterium kansasii [4], 32 µM (≈ 10.3 µg/mL); in [5], 16 µM (≈ 5.16 µg/mL); against Mycobacterium kansasii [6] it was 62.5 µM (≈ 20.2 µg/mL). The MIC with Mycobacterium kansasii [7] was determined as 8 µM (≈ 2.58 µg/mL); against Mycobacterium kansasii [8], 32 µM (≈ 10.3 µg/mL); against Mycobacterium avium [9], 16 µM (≈ 5.16 µg/mL); in [10] it was 8 µM (≈ 2.58 µg/mL).

For `COc1cc(Cl)ccc1C(=O)Nc1ccc(Br)cc1`, the MIC stood at 8 µM (≈ 2.72 µg/mL) against Mycobacterium kansasii [1]; 4 µM (≈ 1.36 µg/mL) against Mycobacterium kansasii [2]; 32 µM (≈ 10.9 µg/mL) in the assay with Mycobacterium avium [3]; 32 µM (≈ 10.9 µg/mL) against Mycobacterium kansasii [4]; 125 µM (≈ 42.6 µg/mL) in assay [5]; 32 µM (≈ 10.9 µg/mL) against Mycobacterium kansasii [6]. Also, the MIC against Mycobacterium kansasii [7] worked out at 4 µM (≈ 1.36 µg/mL); in the assay with Mycobacterium kansasii [8], 8 µM (≈ 2.72 µg/mL); with Mycobacterium avium [9], 8 µM (≈ 2.72 µg/mL); in assay [10], 62.5 µM (≈ 21.3 µg/mL).

In the case of `O=C(Nc1cccc(Cl)c1)c1ccc(Cl)cc1O`, the MIC is 16 µM (≈ 4.51 µg/mL) in the assay on Mycobacterium avium [3]; 4 µM (≈ 1.13 µg/mL) in assay [5]; 8 µM (≈ 2.26 µg/mL) with Mycobacterium kansasii [6]; 4 µM (≈ 1.13 µg/mL) against Mycobacterium kansasii [8]; 16 µM (≈ 4.51 µg/mL) against Mycobacterium avium [9]; 4 µM (≈ 1.13 µg/mL) in assay [10].

`COc1cc(Cl)ccc1C(=S)Nc1cccc(Br)c1`: the MIC is 125 µM (≈ 44.6 µg/mL) with Mycobacterium kansasii [1]; 125 µM (≈ 44.6 µg/mL) against Mycobacterium kansasii [2]; 125 µM (≈ 44.6 µg/mL) against Mycobacterium avium [3]; 125 µM (≈ 44.6 µg/mL) in the assay with Mycobacterium kansasii [4]; 32 µM (≈ 11.4 µg/mL) in [5]; 125 µM (≈ 44.6 µg/mL) against Mycobacterium kansasii [6]. The minimal inhibitory concentration (MIC) against Mycobacterium kansasii [7] is 125 µM (≈ 44.6 µg/mL); in the assay on Mycobacterium kansasii [8], 125 µM (≈ 44.6 µg/mL); against Mycobacterium avium [9], 125 µM (≈ 44.6 µg/mL); in assay [10], 32 µM (≈ 11.4 µg/mL).

As for `COc1cc(Cl)ccc1C(=O)Nc1cccc(C(F)(F)F)c1`, the minimal inhibitory concentration (MIC) in the assay on Mycobacterium kansasii [1] came out at 125 µM (≈ 41.2 µg/mL); against Mycobacterium kansasii [2], 125 µM (≈ 41.2 µg/mL); in the assay on Mycobacterium avium [3], 125 µM (≈ 41.2 µg/mL); in the assay with Mycobacterium kansasii [4], 125 µM (≈ 41.2 µg/mL); in assay [5], 250 µM (≈ 82.4 µg/mL); against Mycobacterium kansasii [6], 250 µM (≈ 82.4 µg/mL). The MIC against Mycobacterium kansasii [7] came to 125 µM (≈ 41.2 µg/mL); against Mycobacterium kansasii [8], 250 µM (≈ 82.4 µg/mL); against Mycobacterium avium [9], 125 µM (≈ 41.2 µg/mL); in assay [10], 250 µM (≈ 82.4 µg/mL).

Regarding `COc1cc(Cl)ccc1C(=O)Nc1cccc(Br)c1`, the MIC against Mycobacterium kansasii [1] turned out to be 125 µM (≈ 42.6 µg/mL); against Mycobacterium kansasii [2], 125 µM (≈ 42.6 µg/mL); against Mycobacterium avium [3], 125 µM (≈ 42.6 µg/mL); against Mycobacterium kansasii [4] it was 125 µM (≈ 42.6 µg/mL); in assay [5] it was 250 µM (≈ 85.2 µg/mL); against Mycobacterium kansasii [6] it was 125 µM (≈ 42.6 µg/mL). Also, the MIC with Mycobacterium kansasii [7] was 125 µM (≈ 42.6 µg/mL); in the assay on Mycobacterium kansasii [8], 125 µM (≈ 42.6 µg/mL); in the assay with Mycobacterium avium [9], 125 µM (≈ 42.6 µg/mL); in [10], 250 µM (≈ 85.2 µg/mL).

`COc1ccc(Cl)cc1C(=O)Nc1ccc(C(F)(F)F)cc1`: the MIC against Mycobacterium kansasii [1] came out at 250 µM (≈ 82.4 µg/mL); with Mycobacterium kansasii [2] it was 125 µM (≈ 41.2 µg/mL); with Mycobacterium avium [3], 250 µM (≈ 82.4 µg/mL); against Mycobacterium kansasii [4] it was 250 µM (≈ 82.4 µg/mL); in [5], 250 µM (≈ 82.4 µg/mL); in the assay with Mycobacterium kansasii [6] it was 500 µM (≈ 165 µg/mL). In addition, the MIC in the assay with Mycobacterium kansasii [7] was 62.5 µM (≈ 20.6 µg/mL); in the assay with Mycobacterium kansasii [8] it was 500 µM (≈ 165 µg/mL); against Mycobacterium avium [9], 250 µM (≈ 82.4 µg/mL); in [10], 250 µM (≈ 82.4 µg/mL).

Regarding `O=C(Nc1ccc([N+](=O)[O-])cc1)c1cc(Cl)ccc1O`, the MIC in the assay with Mycobacterium avium [3] was 8 µM (≈ 2.34 µg/mL); in assay [5], 8 µM (≈ 2.34 µg/mL); with Mycobacterium kansasii [6], 4 µM (≈ 1.17 µg/mL); against Mycobacterium kansasii [8] it was 4 µM (≈ 1.17 µg/mL); against Mycobacterium avium [9] it was 8 µM (≈ 2.34 µg/mL); in assay [10] it was 4 µM (≈ 1.17 µg/mL).

`COc1ccc(Cl)cc1C(=O)Nc1ccc(Cl)c(Cl)c1`: the MIC was found to be 125 µM (≈ 41.3 µg/mL) in the assay with Mycobacterium kansasii [1]; 62.5 µM (≈ 20.7 µg/mL) against Mycobacterium kansasii [2]; 250 µM (≈ 82.6 µg/mL) in the assay on Mycobacterium avium [3]; 125 µM (≈ 41.3 µg/mL) against Mycobacterium kansasii [4]; 125 µM (≈ 41.3 µg/mL) in [5]; 250 µM (≈ 82.6 µg/mL) with Mycobacterium kansasii [6]. The MIC in the assay on Mycobacterium kansasii [7] was 62.5 µM (≈ 20.7 µg/mL); in the assay on Mycobacterium kansasii [8], 250 µM (≈ 82.6 µg/mL); against Mycobacterium avium [9], 250 µM (≈ 82.6 µg/mL); in [10], 125 µM (≈ 41.3 µg/mL).

Regarding `O=C(Nc1ccc(C(F)(F)F)cc1)c1ccc(Cl)cc1O`, the minimum inhibitory concentration (MIC) in the assay with Mycobacterium avium [3] is 8 µM (≈ 2.53 µg/mL); in assay [5] it was 4 µM (≈ 1.26 µg/mL); in the assay with Mycobacterium kansasii [6], 4 µM (≈ 1.26 µg/mL); in the assay on Mycobacterium kansasii [8], 4 µM (≈ 1.26 µg/mL); with Mycobacterium avium [9], 8 µM (≈ 2.53 µg/mL); in [10] it was 4 µM (≈ 1.26 µg/mL).
